Laboratory results published in PubChem BioAssay AID651876 (Broad Institute, 2012).
Activity calls are given as the source filed them.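 Rule for the calls: active = inhibition above 20% at 50 µM; inactive = the rest.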

Target: Kelch-like ECH-associated protein 1 (Homo sapiens) (UniProt Q14145)
Experiment: competitive SPR blockade of Keap1/Nrf2 binding – biophysical, dry powder, orthogonal assay for Keap1-Nrf2 interaction inhibitor project, confirmation (AID 651876)
Details: Keap1 Kelch binding to Nrf2 peptide, stronger effect = higher value
Summary of the method: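 Test system: Keap1 Kelch domain, biochemical. Quantity: 40 nM Kelch domain. Also added: biotinylated 16mer Nrf2 peptide captured on streptavidin CM5 surface. Doses: compound at 5 or 50 µM. Times: room-temperature preincubation, 25 °C binding. Signal: Double-referenced surface plasmon resonance, initial association-phase slopes. Measure: % inhibition via free Kelch domain fraction.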

Sequence of Kelch-like ECH-associated protein 1 (Homo sapiens) (Q14145 whole entry, looked up): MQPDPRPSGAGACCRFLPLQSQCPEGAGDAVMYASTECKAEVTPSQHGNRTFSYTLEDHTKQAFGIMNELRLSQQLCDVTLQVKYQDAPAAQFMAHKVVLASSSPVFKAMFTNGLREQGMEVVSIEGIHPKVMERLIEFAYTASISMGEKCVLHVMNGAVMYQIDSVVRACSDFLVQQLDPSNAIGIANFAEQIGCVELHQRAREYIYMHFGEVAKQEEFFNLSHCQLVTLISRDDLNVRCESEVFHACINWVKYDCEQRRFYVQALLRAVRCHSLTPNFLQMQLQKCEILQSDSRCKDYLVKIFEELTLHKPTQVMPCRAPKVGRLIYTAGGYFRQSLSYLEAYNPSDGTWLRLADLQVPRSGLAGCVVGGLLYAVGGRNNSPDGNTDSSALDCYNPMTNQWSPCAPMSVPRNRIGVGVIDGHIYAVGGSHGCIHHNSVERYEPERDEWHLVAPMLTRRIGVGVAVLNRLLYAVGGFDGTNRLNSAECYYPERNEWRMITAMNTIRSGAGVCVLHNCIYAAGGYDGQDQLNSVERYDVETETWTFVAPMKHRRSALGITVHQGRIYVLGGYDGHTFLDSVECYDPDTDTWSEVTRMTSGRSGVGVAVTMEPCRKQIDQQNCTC

| inhibition (at 50 µM) | inhibition (inhibition, at 5 µM) | Structure (SMILES) |
| --- | --- | --- |
| 59% | 12.7% | CC(C)OC(=O)C(C(=O)C(F)(F)F)c1cc(NS(=O)(=O)c2ccccc2)c2ccccc2c1O (centres undefined) |
| 7.1% (inactive) | 4.69% | Cc1cc(C)c(S(=O)(=O)Nc2cc(C(C(=O)OCc3ccccc3)C(=O)OCc3ccccc3)c(O)c3ccccc23)c(C)c1 |
